Results as given in ChEMBL document CHEMBL1121813, “Dihydrochalcone sweeteners. A study of the atypical temporal phenomena” (1981).

Legend:
Type in all cases: functional
[1] = species: Homo sapiens; test: Experimentally determined perceived intensity of compound at a concentration of 250 ppm (mean value)
Method in brief: (§1)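 Trained human sensory panel of judges tasted aqueous solutions of the compound. Samples had to be ≥95 weight % pure (HPLC, proton titration, Karl Fischer), non-mutagenic in five Salmonella typhimurium strains with and without microsomal activation, and non-toxic in a single-oral-dose mouse test. Perceived intensity (Ip) was read from time–intensity curves at 4- or 6-s intervals and averaged. Outliers at the 95% level were rejected by t-value. Values reported as mean (2Sm).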

[2] = species: Homo sapiens; test: Sweet character at a concentration of 250 ppm (mean value)
Method in brief: (§2)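 Trained human sensory panel (Swartz method) tasted dilute aqueous solutions of the compounds, which had to be ≥95 weight percent pure and free of mutagenicity and toxicity. Taste character is reported as the mean value with 2S_m limits. Data deviating excessively at the 95% confidence level were rejected by the t-value method.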

[3] = species: Homo sapiens; test: Number of taste judgments per compound
[4] = species: Homo sapiens; test: Intensity calculated on a weight basis relative to an 85500 ppm sucrose solution at a concentration of 250 ppm (mean value)
Method in brief: (§3)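 Trained human panel tasted aqueous solutions of purity-checked (≥95 weight percent) compounds cleared for mutagenicity and mouse oral toxicity. Weight-basis intensity I_w = perceived intensity × (85500 ppm sucrose / compound concentration in ppm). The mean is reported with 2S_m limits; data deviating excessively at 95% confidence were rejected by the t-value method.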

[5] = species: Homo sapiens; test: Other taste character at a concentration of 250 ppm (mean value); method in brief: as §2
[6] = species: Homo sapiens; test: Salty character at a concentration of 250 ppm (mean value); method in brief: as §2
[7] = species: Homo sapiens; test: Intensity calculated on a molar basis relative to a 0.25 M sucrose solution at a concentration of 250 ppm (mean value)
Method in brief: (§4)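 Trained human judges tasted aqueous solutions of the test compound; compounds were first required to be ≥95 weight percent pure and free of mutagenicity (five Salmonella typhimurium strains, ± microsomal activation) and of single oral dose mouse toxicity. Molar intensity I_m = perceived intensity × (0.25 M sucrose / compound molar concentration). The mean is reported with 2S_m limits; outliers were rejected at 95% confidence by t-value.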

[8] = species: Homo sapiens; test: Sour character at a concentration of 250 ppm (mean value); method in brief: as §2
[9] = species: Homo sapiens; test: Percentage of judgments reporting an aftertaste at a concentration of 250 ppm and character thereof
Method in brief: (§5)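 Trained judges tasted aqueous solutions of the compounds, which had to be ≥95 weight percent pure and to have passed mutagenicity and single oral dose toxicity screening. The value is the percentage of panel judgments reporting an aftertaste. Where given, its character is recorded as sweet, bitter or bitter-sweet.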

[10] = species: Homo sapiens; test: Sweet / Bitter character at a concentration of 250 ppm (mean value); 14/86
[11] = species: Homo sapiens; test: Bitter character at a concentration of 250 ppm (mean value)
Method in brief: (§6)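 Trained human panel tasted aqueous solutions. Each judge reported whether there was an aftertaste and its character (sweet, bitter or bitter-sweet). The value is the percentage of judgments reporting a bitter aftertaste.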

[12] = species: Homo sapiens; test: Sweet / Bitter character at a concentration of 240 ppm (mean value); 7/93
[13] = species: Homo sapiens; test: Other taste character at a concentration of 240 ppm (mean value); method in brief: as §2
[14] = species: Homo sapiens; test: Bitter character at a concentration of 240 ppm (mean value); method in brief: as §6
[15] = species: Homo sapiens; test: Intensity calculated on a weight basis relative to an 85500 ppm sucrose solution at a concentration of 240 ppm (mean value); method in brief: as §3
[16] = species: Homo sapiens; test: Percentage of judgments reporting an aftertaste at a concentration of 240 ppm and character thereof; method in brief: as §5
[17] = species: Homo sapiens; test: Intensity calculated on a molar basis relative to a 0.25 M sucrose solution at a concentration of 240 ppm (mean value); method in brief: as §4
[18] = species: Homo sapiens; test: Sour character at a concentration of 240 ppm (mean value); method in brief: as §2
[19] = species: Homo sapiens; test: Experimentally determined perceived intensity of compound at a concentration of 240 ppm (mean value); method in brief: as §1
[20] = species: Homo sapiens; test: Sweet character at a concentration of 240 ppm (mean value); method in brief: as §2
[21] = species: Homo sapiens; test: Salty character at a concentration of 240 ppm (mean value); method in brief: as §2
[22] = species: Homo sapiens; test: Sweet / Bitter character at a concentration of 240 ppm (mean value); 0/100
[23] = species: Homo sapiens; test: Salty character at a concentration of 246 ppm (mean value)
[24] = species: Homo sapiens; test: Percentage of judgments reporting an aftertaste at a concentration of 246 ppm and character thereof; method in brief: as §5
[25] = species: Homo sapiens; test: Sweet character at a concentration of 246 ppm (mean value)
[26] = species: Homo sapiens; test: Intensity calculated on a molar basis relative to a 0.25 M sucrose solution at a concentration of 246 ppm (mean value); method in brief: as §4
[27] = species: Homo sapiens; test: Sour character at a concentration of 246 ppm (mean value)
[28] = species: Homo sapiens; test: Sweet / Bitter character at a concentration of 246 ppm (mean value); 44/56
[29] = species: Homo sapiens; test: Bitter character at a concentration of 246 ppm (mean value); method in brief: as §6
[30] = species: Homo sapiens; test: Experimentally determined perceived intensity of compound at a concentration of 246 ppm (mean value); method in brief: as §1
[31] = species: Homo sapiens; test: Other taste character at a concentration of 246 ppm (mean value); method in brief: as §2
[32] = species: Homo sapiens; test: Intensity calculated on a weight basis relative to an 85500 ppm sucrose solution at a concentration of 246 ppm (mean value); method in brief: as §3
[33] = species: Homo sapiens; test: Percentage of judgments reporting an aftertaste at a concentration of 210 ppm and character thereof; method in brief: as §5
[34] = species: Homo sapiens; test: Sour character at a concentration of 210 ppm (mean value)
[35] = species: Homo sapiens; test: Bitter character at a concentration of 210 ppm (mean value); method in brief: as §6
[36] = species: Homo sapiens; test: Sweet character at a concentration of 210 ppm (mean value)
[37] = species: Homo sapiens; test: Experimentally determined perceived intensity of compound at a concentration of 210 ppm (mean value); method in brief: as §1
[38] = species: Homo sapiens; test: Other taste character at a concentration of 210 ppm (mean value)
Method in brief: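 Trained human panel tasted aqueous solutions of each compound. Aftertaste is scored as the percentage of judgments reporting one, with its character coded sweet (s), bitter (b) or bitter-sweet (bs).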

[39] = species: Homo sapiens; test: Sweet / Bitter character at a concentration of 210 ppm (mean value); 0/100
[40] = species: Homo sapiens; test: Salty character at a concentration of 210 ppm (mean value)
[41] = species: Homo sapiens; test: Intensity calculated on a molar basis relative to a 0.25 M sucrose solution at a concentration of 210 ppm (mean value); method in brief: as §4
[42] = species: Homo sapiens; test: Intensity calculated on a weight basis relative to an 85500 ppm sucrose solution at a concentration of 210 ppm (mean value); method in brief: as §3

`O=C([O-])COc1cc(O)c(C(=O)CCc2ccc(Cl)c(O)c2)c(O)c1.[Na+]` gave an IP [1] of 0.28, a Taste character [2] of 11 and a Judgments [3] of 12. For the same compound, the IW [4] was 27, the Taste character [5] was 19 and the Taste character [6] was 0. For the same compound, the IM [7] was 31, the Taste character [8] was 0 and the Judgments [9] was 0. The Taste character [10] was 14 and the Taste character [11] was 70.

With `COc1ccc(CCCc2c(O)cc(O)cc2O)cc1O` the Taste character [12] was 7, the Taste character [13] was 5 and the Taste character [14] was 88. The IW [15] was 89, the Judgments [16] was 0 and the IM [17] was 76. For the same compound, the Judgments [3] was 12, the Taste character [18] was 0 and the IP [19] was 0.25. For the same compound, the Taste character [20] was 7 and the Taste character [21] was 0.

`COc1ccc(CCCc2c(O)cc(OCC(=O)[O-])cc2O)cc1O.[Na+]` showed a Taste character [22] of 0, a Taste character [13] of 0 and a Taste character [14] of 100. The IW [15] was 4, the Judgments [16] was 0 and the IM [17] was 4. It also gave a Judgments [3] of 12, a Taste character [18] of 0 and an IP [19] of 0.01. For the same compound, the Taste character [20] was 0 and the Taste character [21] was 0.

For `O=C([O-])COc1cc(O)c(C(=O)CCc2cccc(O)c2)c(O)c1.[Na+]`, the Taste character [23] was 0, the Judgments [24] was 62 and the Judgments [3] was 12. It also gave a Taste character [25] of 38, an IM [26] of 79 and a Taste character [27] of 0. For the same compound, the Taste character [28] was 44, the Taste character [29] was 49 and the IP [30] was 0.22. It also gave a Taste character [31] of 13 and an IW [32] of 76.

In the case of `COc1ccc(CC/C(=N\O)c2c(O)cc(OCC(=O)[O-])cc2O)cc1O.[Na+]`, the Judgments [33] is reported as 0, the Taste character [34] is reported as 26 and the Judgments [3] is reported as 12. It also gave a Taste character [35] of 74, a Taste character [36] of 0 and an IP [37] of 0.2. The Taste character [38] was 0, the Taste character [39] was 0 and the Taste character [40] was 0. For the same compound, the IM [41] was 130 and the IW [42] was 110.
